High-throughput results: PubChem BioAssay, Sanford-Burnham Center for Chemical Genomics
Hits are enriched below; roughly 2.3% of the tested compounds scored in any of these assays.
LMPTP block: LMPTP (human) inhibition; P24666; recombinant LMPTP-A, OMFP fluorogenic substrate, fluorescence intensity; inhibition, % at 20 µM; hit rate 0.22% among 360,000;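 active = compounds that cut the enzyme signal by at least half of the control window in the single-dose screen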
Target sequence (P24666 whole entry, looked up): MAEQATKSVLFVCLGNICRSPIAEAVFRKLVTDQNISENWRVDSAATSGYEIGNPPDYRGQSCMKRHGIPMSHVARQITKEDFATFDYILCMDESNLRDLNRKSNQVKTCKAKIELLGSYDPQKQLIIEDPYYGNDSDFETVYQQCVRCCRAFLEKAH
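Test system: LMPTP-A phosphatase enzyme. Amount: LMPTP-A at 0.625 nM final in the reaction. Reagent: OMFP substrate, 400 µM final. Times: 50 min at room temperature. Signal: endpoint fluorescence intensity from OMFP dephosphorylation. Read-out basis: % inhibition. Benchmarks: no-enzyme and uninhibited controls.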
STEP block: blocks human striatal-enriched tyrosine phosphatase; hit rate 0.25% among 360,000; P54829; recombinant STEP, OMFP fluorogenic substrate, fluorescence; AID 588621; inhibition, % at 20 µM;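 active = inhibition at 20 µM, scaled per plate between control wells, above about 37%, limit read from the data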
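Assay system: isolated STEP enzyme / Timing: 20 min at room temperature, dark / Doses: 20 µM, 1% DMSO / Technique: fluorescence intensity, excitation 480 nm, emission 540 nm / Reagent: fluorogenic phosphatase substrate OMFP at 25 µM final / Measure: percent inhibition scaled to no-enzyme and uninhibited-enzyme controls, plate-pattern corrected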
Scp1 inh: Scp-1 (human) phosphatase inhibition; Q9GZU7; Recombinant Scp1, phosphopeptide, malachite green phosphate absorbance; inhibition, % at 20 µM; hit rate 0.88% among 340,000;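 active = inhibition above about 50% at 20 µM, limit read from the data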
Target sequence (Q9GZU7 76-261 limits assumed): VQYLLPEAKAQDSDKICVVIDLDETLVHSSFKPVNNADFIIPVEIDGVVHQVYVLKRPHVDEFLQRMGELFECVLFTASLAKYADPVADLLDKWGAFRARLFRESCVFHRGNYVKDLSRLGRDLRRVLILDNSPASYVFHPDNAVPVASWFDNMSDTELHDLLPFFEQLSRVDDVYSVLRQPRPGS
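Material: truncated SCP-1 phosphatase (76-261aa) / Buffer or medium: 50 mM Tris acetate pH 5.5, 0.005% Tween-20, 10 mM MgCl2 / Compound dosing: one concentration, 20 µM, with 1.0% DMSO / Incubation: 45 min room-temperature reaction, 5 min colour, 30 min stabiliser / Detection: colorimetric free-phosphate detection, absorbance 630 nm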
NadD block: NadD (S. aureus) enzyme inhibition; purified NadD enzyme, colorimetric absorbance read-out; inhibition, % at 20 µM; hit rate 0.78% among 360,000; in the data active = inhibition above about 26%
SUMO1-SIM PPI: SUMO1-SIM interaction modulation | P63165 | SUMO1 binding to a labelled peptide, TR-FRET, 1 h | inhibition, % at 20 µM | hit rate 0.33% among 360,000; in the data active = inhibition above about 37%
Target sequence (P63165 whole entry, looked up): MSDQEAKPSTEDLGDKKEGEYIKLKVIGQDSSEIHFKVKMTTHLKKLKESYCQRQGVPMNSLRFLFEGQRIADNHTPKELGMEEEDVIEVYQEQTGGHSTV
DNMT1 inh: DNMT1 (human) enzyme inhibition | DNMT1 molecular beacon, Hinp1I cleavage, fluorescence | inhibition (reported as % activation of signal), % at 10 µM | hit rate 0.83% among 360,000; in the data active = inhibition above about 50%
Hits are given with their value; 0 = inactive; - = no result given.

SMILES | LMPTP block | STEP block | Scp1 inh | NadD block | SUMO1-SIM PPI | DNMT1 inh
Oc1ccc(CCNc2c3ccccc3nc3ccccc23)cc1O | 47 | 0 | 0 | 0 | 0 | 79
COc1ccc(Nc2nc(-c3ccc4c(c3)NC(=O)CO4)cs2)cc1 | 54.0 | 0 | 0 | 0 | 0 | 0
CCN(CC)CCCNc1ccc2ncn3c4ccc(O)cc4c(=O)c1c23 | 0 | 0 | 0 | 0 | 0 | 133
COc1ccc(-c2cc3c(=O)n(CC(=O)N4CCCC4)ncn3n2)cc1 | 0 | 0 | 0 | 0 | 58 | 0
COCCCOc1ccnc(CS(=O)c2nc3ccccc3[nH]2)c1C (centres undefined) | 0 | 74 | 0 | 0 | 0 | 0
O=C1C=C(NCCc2cc(Br)c(O)c(Br)c2)C(=O)c2ncccc21 | 0 | 46 | 0 | 0 | 41 | 92
COc1ccc2c(c1)[nH]c1c(=O)n(/N=C/c3ccc(OC)c(CN4CCCC4)c3)cnc12 | 0 | 0 | 0 | 0 | 0 | 0
CCOc1cc(CNc2ccc(O)cc2)ccc1OCc1ccc(Cl)cc1Cl | 0 | 0 | 0 | 0 | 52 | 80
COc1cc(C(CC(=O)Nc2ccc(Cl)cn2)N2Cc3ccccc3C2=O)cc(OC)c1OC (centres undefined) | 0 | 0 | 0 | 0 | 0 | 0
N#CC1(NC(=O)COC(=O)c2cc(O)c3ccccc3c2O)CCCCC1 | 0 | 0 | 85 | 0 | 0 | 0
CC(C)C(C(=O)O)N1C(=O)/C(=C/C=C/c2ccco2)SC1=S (centres undefined) | 78 | 92 | 97 | 46 | 108 | 85
CC1(C(=O)NCc2ccccc2Br)CCN1Cc1ccc(-c2ccccc2)o1 (centres undefined) | 0 | 0 | - | 0 | 0 | 0
COc1cccc(/C=N/NC(=O)c2cc(-c3ccccn3)nc3ccccc23)c1O | 0 | 0 | 0 | 48 | 0 | 0
O=C1/C(=C/c2ccco2)SC(=S)N1c1cccnc1 | 75 | 79 | 87 | 0 | 107 | 99
CCOc1ccc(C(CN2CCOCC2)C(C)=O)cc1OC (centres undefined) | 0 | 0 | - | 0 | 0 | 0
COc1ccc(CCNC(=O)c2ccc3nc(-c4ccco4)c(-c4ccco4)nc3c2)cc1OC | 64 | 0 | 89 | 47 | 47 | 98
CCOC(=O)[C@]12CCCC=C1N(Cc1ccccc1)C(=O)[C@H](CC(=O)N1CCC(c3ccccc3)CC1)C2 | 0 | - | - | - | 0 | -
CC(=O)Nc1ccc(NC(=O)C(C)OC(=O)/C=C/c2cn(-c3ccccc3)nc2-c2cccnc2)cc1 (centres undefined) | 0 | 0 | 0 | 0 | 0 | 0
CSc1cccc(NC(=O)CCc2ccccc2)c1 | 0 | 0 | 0 | 0 | 0 | 0
COC(=O)[C@@]12C[C@@H](CC(=O)N3CCSCC3)C(=O)N(Cc3ccccc3)C1=CCC(C)(C)C2 | 0 | - | - | - | 0 | -
CC(=O)c1c(C)[nH]c(C(=O)OCC(=O)N2CCc3ccccc32)c1C | 0 | 0 | 0 | 0 | 0 | 50
CC1=NNC(=O)C1CC(=O)N/N=C/c1ccc(C)o1 (centres undefined) | 0 | 0 | 0 | 0 | 0 | 0
CCOC(=O)c1cccc(Nc2nc(-c3cccnc3)nc3ccccc23)c1 | 0 | 0 | 0 | 0 | 0 | 0
O=C1C(=O)c2ccc(-c3ccccc3)cc2-c2ccccc21 | 0 | 0 | 0 | 0 | 41 | 106
N#C/C(=C\c1ccccc1OCc1ccc(C(=O)O)cc1)C(=O)Nc1ccc(O)cc1 | 0 | 0 | 0 | 0 | 0 | 0
SMILES | LMPTP block | STEP block | Scp1 inh | NadD block | SUMO1-SIM PPI | DNMT1 inh
CCOc1cc(Br)cc(/C=C2\SC(=Nc3ccccc3)NC2=O)c1O | 0 | 0 | 0 | 36.2 | 0 | 0
N=C1/C(=C\c2ccc(-c3ccc(C(=O)O)cc3)o2)C(=O)N=C2SC=C(c3ccccc3)N12 | 65 | 61 | 81 | 67 | 110 | 0
Cc1cc(=O)oc2cc(OCC(=O)NCCCN3CCOCC3)ccc12 | 0 | 0 | 0 | 0 | 40 | 0
COc1ccc(CC(=O)NNS(=O)(=O)c2ccccc2)cc1OC | 0 | 0 | 0 | 0 | 0 | 0
COc1cc(OC)cc(C2=Cc3ccccc3C(CC(C)=O)N2c2ccc(-c3cncnc3)cc2)c1 (centres undefined) | 0 | - | - | 0 | 0 | -
N#Cc1c(N2CCCC2)nc(N)c2c(N)nc(N3CCCC3)cc12 | 0 | 60 | 0 | 0 | 48 | 118
COC(=O)c1cccc(Nc2nc(-c3cccnc3)nc3ccccc23)c1 | 0 | 0 | 0 | 0 | 46 | 0
Cc1csc2nc(O)c(C(=O)NCc3ccc4c(c3)OCO4)c(=O)n12 | 53 | 0 | 0 | 0 | 0 | 0
Cc1cc(=O)oc2cc(OCC(=O)N/N=C/c3cc([N+](=O)[O-])ccc3O)ccc12 | 71 | 94 | 0 | 0 | 0 | 0
CCCCCCNC(=O)O[C@H]1C[C@H](C(=O)OC)[C@H](C(=O)OC)C2CN(S(=O)(=O)c3ccc(C)cc3)C[C@@]21O (some centres undefined) | 0 | 0 | - | 0 | 0 | 0
CCN(CC)C(=O)C(C)OC(=O)COc1ccc(Cl)cc1C (centres undefined) | 0 | 0 | 0 | 0 | 0 | 0
CC(C)N1C(=O)S/C(=C\c2ccc(-c3ccc(Cl)c(C(=O)O)c3)o2)C1=O | 0 | 0 | 68 | 0 | 0 | 0
Cc1ccccc1NC(=O)CSc1nnc(-c2ccco2)c(-c2ccco2)n1 | 0 | 0 | 68 | 0 | 0 | 106
CCCCN(C(=O)CCC(=O)Nc1cc(C)on1)C(C(=O)NC1CCCC1)c1ccc(OCC)cc1 (centres undefined) | 0 | 0 | 0 | 0 | 0 | 0
O=C1C(Nc2ccc(O)cc2)=C/C(=N/S(=O)(=O)c2cccs2)c2ccccc21 | 0 | 0 | 0 | 0 | 52 | 67
Cc1oc(-c2cc(F)ccc2F)nc1CN1CCC(C(=O)N2CCOCC2)CC1 | 0 | 0 | 0 | 0 | 44 | 0
Nc1nonc1-n1nnc(C(=O)N/N=C/c2cc(Br)ccc2O)c1CNc1ccccc1 | 0 | 0 | 0 | 53 | 0 | 0
COc1ccc(CN2C(=O)CSCC2(C)C(=O)Nc2c(C)cccc2C)cc1 (centres undefined) | 0 | - | - | - | 0 | -
CC(=O)N1CCc2cc(NC(=O)C3(C)CCN3Cc3ccccc3OC(F)F)ccc21 (centres undefined) | 0 | 0 | - | 0 | 0 | 0
O=C1c2nc3ccccn3c2C(=O)N1Cc1ccccc1 | 0 | 0 | 0 | 0 | 39 | 0
Cc1ccc(NC(=O)C2c3ccccc3-c3ccccc32)cc1 | 0 | 0 | - | 0 | 0 | 0
CCOc1cc(/C=C(\C#N)C(=O)Nc2cccc(C(=O)O)c2)ccc1OCc1ccccc1Cl | 0 | 0 | 0 | 0 | 0 | 0
O=C1/C(=C/C=C/c2ccco2)SC(=S)N1c1ccc(O)cc1 | 58 | 0 | 59 | 0 | 60 | 93
O=C(CCc1nnc2n(Cc3ccc(Cl)cc3)c(=O)c3ccccc3n12)N1CCN(c2ccccn2)CC1 | 64 | 0 | 0 | 0 | 0 | 0
COc1ccc(-n2nc(C(=O)Nc3ccc4c(c3)OCO4)c3c4ccccc4n(C)c3c2=O)cc1 | 0 | 0 | 0 | 0 | 0 | 0
O=C(O)c1ccc(NC2=C/C(=N/S(=O)(=O)c3cccs3)c3ccccc3C2=O)cc1 | 0 | 0 | - | 0 | 65 | 97
O=C(Cc1ccc(Br)cc1)OCC(=O)N1CCc2ccccc2C1 | 0 | 0 | 0 | 0 | 0 | 0
